Compounds with a hit are over-represented: about 5.7% of the library has one in this group of screens.
Calb FLC: C. albicans growth modulation with fluconazole. C. albicans CaCi-2 (fluconazole-resistant clinical isolate) + fluconazole, Alamar Blue growth, 48 h. growth inhibition, % (concentration not given with the values). 0.57% of 300,000 active. AID 1979;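 active means growth inhibition above about 58% in most replicates, limit read from the data, passing the limit was not always enough; inconclusive means exactly half the replicates above a set limit; inactive means most replicates below a set limit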;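 further: all wells also contain fluconazole at 8 µg/ml as a sub-toxic cotreatment; 0% = median of DMSO wells and 100% = median of geldanamycin control wells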
T cruzi repl: T. cruzi replication inhibition; T. cruzi beta-gal in NIH3T3, luminescence, 90 h; inhibition, % (test concentration not listed); 1.4% of 300,000 active; AID 1885;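 active means mean inhibition across valid replicates above about 55%, limit read from the data; inconclusive means mean below that limit but half or more replicates reach it; inactive means mean below it, under half of replicates reach it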;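 further: signal also drops with host cell toxicity which is not excluded here; 0% = plate median of DMSO wells and 100% = zero luminescence signal; higher percent means less beta-gal luminescence so fewer parasites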
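Assay system: NIH/3T3 fibroblasts plus reporter T. cruzi. Amount: NIH/3T3 cells, 5,000 per well. Buffer or medium: DMEM, 2% fetal bovine serum. Doses: compound pinned at 50 nL/well, DMSO. Schedule: ≥90 h infection period, 3 h prior cell attachment. Signal: luminescent β-galactosidase signal after 60 min lysis. Read-out: parasite load inhibition, %.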
CSC inhib: blocks cancer stem cells; 1.1% of 300,000 active; cancer stem cell-like cells viability, luminescence; inhibition, % at 7.5 µM; in the data active means inhibition above about 75%; inconclusive means no clear call, values can overlap the other calls; tested in HMLE shEcad cells
SKKanGAS inh: inhibitors of SKKanGAS S. pyogenes growth in kanamycin (SK-promoter or general growth effect); BacTiter-Glo, 6 h; inhibition, % at 7.5 µM; 1.3% of 300,000 active;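 active means mean replicate score, as percent of positive control median, at least 50; inconclusive means mean below 50 but one replicate at or above 50; inactive means mean and every replicate below 50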;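 further: strain carries kanamycin resistance gene driven by streptokinase promoter and grows in 40 µg/ml kanamycin; loss of luminescence reflects streptokinase promoter inhibition or plain growth inhibition; 0% = median of DMSO wells and 100% = positive control at its reference dose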
Beta apoptosis: blocks beta cell apoptosis | INS-1E cytokine-induced death, ATP luminescence, 48 h; percent of positive-control rescue, neutral wells zero | protection from apoptosis, % (test concentration not listed) | 0.8% of 300,000 active;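 active means Every replicate reaches about 75%, or at least half do and their mean reaches it too, limit read from the data; inconclusive means At least half of replicates reach the limit but their mean does not; inactive means Under half of replicates reach the limit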;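 further: 0% = cytokine-treated negative control wells and 100% = positive control rescue; higher means more ATP so stronger rescue from cytokine killing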
Mdm2 MdmX PPI: human Mdm2/MdmX binding inhibition; O15151+Q00987; SaOS-2 split-luciferase Mdm2/MdmX complementation, luminescence; inhibition, % at 8 µM; 3% of 330,000 active;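 active means inhibition of at least 50% at 8 µM in the primary screen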
Target sequence (O15151 whole entry, looked up): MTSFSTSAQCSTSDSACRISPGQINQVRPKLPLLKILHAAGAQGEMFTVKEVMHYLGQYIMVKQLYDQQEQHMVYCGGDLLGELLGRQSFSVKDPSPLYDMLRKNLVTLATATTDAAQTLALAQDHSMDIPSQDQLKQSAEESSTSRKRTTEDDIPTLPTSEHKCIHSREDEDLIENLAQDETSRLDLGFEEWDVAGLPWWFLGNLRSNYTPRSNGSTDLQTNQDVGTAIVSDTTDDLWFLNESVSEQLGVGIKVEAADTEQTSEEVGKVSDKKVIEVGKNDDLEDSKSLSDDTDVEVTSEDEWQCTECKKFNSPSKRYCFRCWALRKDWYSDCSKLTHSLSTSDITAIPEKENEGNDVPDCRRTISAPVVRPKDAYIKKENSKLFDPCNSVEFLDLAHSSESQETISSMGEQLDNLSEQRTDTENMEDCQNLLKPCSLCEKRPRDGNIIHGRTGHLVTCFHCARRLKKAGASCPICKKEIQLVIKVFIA
Target sequence (Q00987 whole entry, looked up): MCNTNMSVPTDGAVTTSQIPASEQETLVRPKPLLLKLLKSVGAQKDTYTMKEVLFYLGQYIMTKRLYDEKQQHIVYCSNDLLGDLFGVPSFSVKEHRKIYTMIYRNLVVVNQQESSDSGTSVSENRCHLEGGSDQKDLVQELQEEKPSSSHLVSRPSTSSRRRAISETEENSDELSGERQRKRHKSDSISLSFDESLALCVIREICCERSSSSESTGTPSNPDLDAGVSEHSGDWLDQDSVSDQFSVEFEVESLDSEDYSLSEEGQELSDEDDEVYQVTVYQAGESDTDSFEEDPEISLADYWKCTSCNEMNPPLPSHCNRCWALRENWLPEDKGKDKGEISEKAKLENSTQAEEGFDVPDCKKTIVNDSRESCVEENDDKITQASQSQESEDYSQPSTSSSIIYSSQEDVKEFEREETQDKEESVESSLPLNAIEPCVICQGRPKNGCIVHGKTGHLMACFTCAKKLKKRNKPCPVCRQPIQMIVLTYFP
Starred values were filed as active, the others as inactive.

COc1cccc(-c2nc(-c3ccc(NC(=O)c4cccnc4)cc3)no2)c1 was read as Calb FLC -0.4, T cruzi repl -1.0, CSC inhib 17.6, SKKanGAS inh 22.2, Beta apoptosis 114.0* and Mdm2 MdmX PPI 27.9.
Cc1ccc(NC(=O)c2cc(-c3cccc(O)c3)on2)cc1C was read as Calb FLC -1.9, T cruzi repl 14.2, CSC inhib 80.4*, SKKanGAS inh 0.1, Beta apoptosis 1.8 and Mdm2 MdmX PPI -117.5.
CCOP(=O)(OCC)C(NC(=O)NS(=O)(=O)c1ccc(C)cc1)c1ccccc1 (stereo unspecified) was read as Calb FLC 8.8, T cruzi repl 10.4, CSC inhib -2.9, SKKanGAS inh -4.6 and Mdm2 MdmX PPI -15.6.
Screening CCC(C)C1=CC(=Nc2c(C)n(C)n(-c3ccccc3)c2=O)C=C(C(C)CC)C1=O (stereo unspecified) returned Calb FLC 10.4, T cruzi repl 21.2, CSC inhib 6.3, SKKanGAS inh 0.7, Beta apoptosis -2.3 and Mdm2 MdmX PPI 5.9.
`CC(NC(=O)c1ccc([N+](=O)[O-])o1)C12CC3CC(CC(C3)C1)C2` (stereo unspecified) gave Calb FLC 2.2, T cruzi repl 51.1, CSC inhib 97.3*, SKKanGAS inh 56.6* and Mdm2 MdmX PPI 43.9.
`CCn1c(C)nc2c(=O)oc3ccccc3c21` gave Calb FLC -13.3, T cruzi repl -7.5, CSC inhib 25.1, SKKanGAS inh 2.8, Beta apoptosis -0.1 and Mdm2 MdmX PPI 6.4.
O=C(c1ccc(S(=O)(=O)c2ccc(Cl)cc2)cc1)N1CCOCC1 was read as Calb FLC 13.5, T cruzi repl -3.2, CSC inhib -3.7, SKKanGAS inh 5.0, Beta apoptosis -11.0 and Mdm2 MdmX PPI -34.0.
`COc1ccc(O)c(-c2cc(-c3cccc(Br)c3)n[nH]2)c1` gave Calb FLC -3.5, T cruzi repl -4.1, CSC inhib -18.4, SKKanGAS inh 56.4*, Beta apoptosis 22.8 and Mdm2 MdmX PPI -65.3.
CCCCOC(=O)c1[nH]c2c(c1C)C(=O)CC(c1cc(OC)c(OC)c(OC)c1)C2 (stereo unspecified) was read as Calb FLC 7.2, T cruzi repl 31.2, CSC inhib 25.2, SKKanGAS inh 6.2, Beta apoptosis 74.9* and Mdm2 MdmX PPI 26.1.
For COc1ccc(N(C(=O)Cn2nnc3ccccc32)C(C(=O)NC(C)(C)C)c2ccc(OC)c(O)c2)cc1 (stereo unspecified) the results were Calb FLC 77.8*, T cruzi repl 12.4, CSC inhib -10.2, SKKanGAS inh -0.2, Beta apoptosis 1.9 and Mdm2 MdmX PPI -15.9.
Screening COc1ccc(OC)c(S(=O)(=O)Nc2cc(C)on2)c1 returned Calb FLC -34.8, T cruzi repl -5.8, CSC inhib 9.9, SKKanGAS inh 3.9, Beta apoptosis -5.1 and Mdm2 MdmX PPI 18.3.
For O=c1c2c(nc(NCCO)n1CC1CCCCC1)-c1ccccc1CC21CCCC1 the results were Calb FLC 3.1, T cruzi repl 23.3, CSC inhib -3.5, SKKanGAS inh 86.5*, Beta apoptosis 0.8 and Mdm2 MdmX PPI 41.1.
Screening COc1ccc2nc3n(c(=O)c2c1)-c1ccccc1C(=O)NC3Cc1ccccc1 (stereo unspecified) returned Beta apoptosis -2.6 and Mdm2 MdmX PPI 22.0.
CC(C)=CCC12Oc3cc(O)ccc3C1(O)Oc1cc3c(c(O)c1C2=O)C=CC(C)(C)O3 (stereo unspecified) was read as Calb FLC -9.7, T cruzi repl 19.4, CSC inhib 7.8, SKKanGAS inh 105.0*, Beta apoptosis -5.4 and Mdm2 MdmX PPI 18.2.
`COc1ccc(-c2csc3ncnc(N4CCN(c5ccccc5OC)CC4)c23)cc1` gave Calb FLC -0.2, T cruzi repl 39.1, CSC inhib 21.6, SKKanGAS inh 36.1, Beta apoptosis 18.1 and Mdm2 MdmX PPI 20.5.
Screening Brc1ccc(-c2ccc(CNCc3ccccn3)o2)cc1 returned Calb FLC 8.5, T cruzi repl 8.2, CSC inhib 6.5, SKKanGAS inh 66.5*, Beta apoptosis 1.3 and Mdm2 MdmX PPI -17.4.
CCC(=O)Oc1ccc(-c2nc(-c3cccnc3)no2)cc1 was read as Calb FLC -27.7, T cruzi repl -2.0, CSC inhib 11.2, SKKanGAS inh 55.7*, Beta apoptosis 1.8 and Mdm2 MdmX PPI -28.9.
`COc1ccc(Cl)cc1C(=O)NNC(=O)CCNS(=O)(=O)c1ccccc1` gave CSC inhib -5.4, Beta apoptosis 3.1 and Mdm2 MdmX PPI -5.6.
Screening COc1ccc(C2Nc3ccccc3C(=O)N2O)cc1OC (stereo unspecified) returned Calb FLC 97.4*, T cruzi repl -5.9, CSC inhib -7.9, SKKanGAS inh -1.6, Beta apoptosis 2.5 and Mdm2 MdmX PPI -21.3.
Screening COc1ccc(COC(=O)C2CCN(S(=O)(=O)c3ccc(C)cc3)CC2)cc1 returned Calb FLC 7.8, T cruzi repl -6.5, CSC inhib -16.4, SKKanGAS inh 2.1, Beta apoptosis 0.6 and Mdm2 MdmX PPI 16.3.
Screening Cc1sc2ncn(CC(=O)N3CCN(c4ccccc4)CC3)c(=O)c2c1S(=O)(=O)N1CCOCC1 returned Calb FLC -2.8, T cruzi repl -3.3, CSC inhib -1.2, SKKanGAS inh -0.7, Beta apoptosis 0.5 and Mdm2 MdmX PPI -1.6.
CCn1c(=NC(=O)c2ccc(S(=O)(=O)N3CCOCC3)cc2)sc2cccc(OC)c21 was read as Calb FLC 8.9, T cruzi repl 45.6, CSC inhib 32.7, SKKanGAS inh 2.4, Beta apoptosis 88.0* and Mdm2 MdmX PPI 3.7.
`CN(CCc1ccccn1)Cc1ccc(Cl)cc1Cl` gave Calb FLC 5.7, T cruzi repl 43.7, CSC inhib -21.9, SKKanGAS inh -1.1, Beta apoptosis -1.7 and Mdm2 MdmX PPI 1.4.
O=C(CSc1nc(-c2ccc(F)cc2)nc2ccc(F)cc12)Nc1cccc(C(=O)O)c1 was read as Calb FLC -4.4, T cruzi repl 0.7, CSC inhib -1.9, SKKanGAS inh 67.6*, Beta apoptosis -0.5 and Mdm2 MdmX PPI 1.3.
S=C(Nc1cccnc1)NC1CC2CCC1C2 (stereo unspecified) was read as Calb FLC -5.7, T cruzi repl -23.3, CSC inhib -1.3, SKKanGAS inh -8.4, Beta apoptosis -4.0 and Mdm2 MdmX PPI 3.4.
`CC(=O)C(=Nc1ccc(Cl)cc1Cl)NNc1cccc(Cl)c1` gave Calb FLC -0.7, T cruzi repl 46.1, CSC inhib -11.8, SKKanGAS inh 52.2*, Beta apoptosis 4.3 and Mdm2 MdmX PPI -6.9.
`CCN1CCN(c2ccc(S(=O)(=O)N3CCOCC3)cc2NC(=O)CCOc2ccccc2)CC1` gave Calb FLC -5.0, T cruzi repl 55.8*, CSC inhib -4.5, SKKanGAS inh -2.0, Beta apoptosis -4.8 and Mdm2 MdmX PPI 14.2.
For O=C(CNC(=O)c1cccc(F)c1)N/N=C/c1cccs1 the results were Calb FLC 0.2, T cruzi repl 4.6, CSC inhib 8.2, SKKanGAS inh 0.0, Beta apoptosis -0.7 and Mdm2 MdmX PPI -9.6.
